Measles CPE = protection of cells from measles virus; Measles virus-infected cells, CPE protection, absorbance; protection (pct of control), % at 4 µM; 140,000 compounds, 1.5% hits; AID 841; in the data active = protection mostly above about 24%, no sharp cut-off; inactive = mostly below about 26%
NPY-Y2 antag = blocks the human neuropeptide Y Y2 receptor; P49146; NPY-Y2 expressing cells, antagonist mode; inhibition, % at 2.7 µM; 140,000 compounds, 0.99% hits; AID 793; in the data active = inhibition above about 17%;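 also: 0% = vehicle with agonist challenge and 100% = reference antagonist with challenge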
NPY-Y1 PAM-ag = human NPY-Y1 potentiation or agonism, primary screen; P25929; NPY-Y1 expressing cells, potentiator/agonist activation; activation, % at 3.6 µM; 220,000 compounds, 0.37% hits; AID 1304; in the data active = activation above about 33%, passing the limit was not always enough;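 also: cells stimulated with NPY at EC10 then isoproterenol at EC100; 0% = low agonist plus stimulus and 100% = saturating agonist plus stimulus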
Target sequence (P25929 whole entry, looked up): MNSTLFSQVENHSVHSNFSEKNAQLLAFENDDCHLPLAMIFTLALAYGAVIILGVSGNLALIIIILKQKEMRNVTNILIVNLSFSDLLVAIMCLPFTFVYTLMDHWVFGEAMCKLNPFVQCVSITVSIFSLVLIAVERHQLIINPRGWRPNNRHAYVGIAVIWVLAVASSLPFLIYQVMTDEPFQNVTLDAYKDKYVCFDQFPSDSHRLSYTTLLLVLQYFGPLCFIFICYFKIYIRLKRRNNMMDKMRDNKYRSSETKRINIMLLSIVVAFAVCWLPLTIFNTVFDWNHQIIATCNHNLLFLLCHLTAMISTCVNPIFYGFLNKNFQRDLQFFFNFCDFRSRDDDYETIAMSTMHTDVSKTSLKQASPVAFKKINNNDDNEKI
Rad51 HR inh = Rad51 (human) homologous recombination inhibition; Q06609; hRad51 DNA strand exchange, fluorescence dequenching; inhibition, % at 10 µM; 200,000 compounds, 0.085% hits; AID 1385;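 active = inhibition above 40% at the single screening dose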;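 also: 0% = DMSO control wells and 100% = blanks with heterologous ssDNA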
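Test system: preformed human Rad51 ssDNA filaments. Compound dosing: single dose, 10 µM final compound. Incubation: filaments 15 min 37 °C, then compound 30 min. Technique: FRET fluorescence dequenching, excitation 485 nm, emission 520 nm. Read-out basis: percent inhibition from fluorescence, normalised to plate control and blank means. Benchmarks: plate controls and plate blanks.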
NPY-Y1 antag = blocks the human neuropeptide Y Y1 receptor; 200,000 compounds, 1% hits; AID 1040; inhibition, % at 3.6 µM; HEK293-CNG Y1 cells, membrane potential fluorescence; NPY at EC95, then isoproterenol;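 active = inhibition above the campaign mean inhibition of all tested compounds plus 3 SD, cut at about 20% in these data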;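 also: 0% = DMSO wells given NPY plus isoproterenol and 100% = isoproterenol alone without NPY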
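Material: HEK293 cells with Y1 receptor plus CNG channel; times: compound incubation 1 h at room temperature, readout 45 min post-stimulation; signal: fluorescence, membrane potential probe; read-out basis: fluorescence ratio normalized to % inhibition between controls; benchmarks: full-block control isoproterenol-only wells, zero-block control NPY plus isoproterenol wells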
NPY-Y2 PAM-ag = potentiates or activates human NPY-Y2 receptor; P49146; cells expressing NPY-Y2, potentiator/agonist read-out; activation, % at 3.6 µM; 220,000 compounds, 0.45% hits; in the data active = activation above about 27%;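 also: cells stimulated with NPY near EC25 plus isoproterenol at EC100; 0% = vehicle plus submaximal agonist and 100% = vehicle plus saturating agonist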
* hit, by the source's call; i = inactive; / = no result shown. Hits are enriched below; roughly 2.8% of the tested compounds scored in any of these assays.

SMILES	Measles CPE	NPY-Y2 antag	NPY-Y1 PAM-ag	Rad51 HR inh	NPY-Y1 antag	NPY-Y2 PAM-ag
O=[N+]([O-])c1cc(/C=N/O)ccc1SCc1ccccc1	75*	2	-3	1	1	1
CC(O)CNCCNCc1c(OCc2ccccc2)ccc2ccccc12 (centres undefined)	4	38*	-116	-4	96*	-41
CCC(C)(C(=O)NC1CCCCC1)N(Cc1ccco1)C(=O)c1cnccn1 (centres undefined)	17	8	-15	-1	11	-17
O=C(/C=C/c1cccs1)N1CCCCC1	/	/	0	-2	-1	-1
O=C1OCC2=C1C(c1ccccc1)CC(=O)N2c1ccccc1 (centres undefined)	/	/	-1	51*	4	-8
CNCCOc1nc(N2CCOCC2)nc(C)c1[N+](=O)[O-]	56*	0	-17	4	2	5
O=C1COc2ccc(C(=O)COC(=O)c3ccco3)cc2N1	/	/	8	17	/	-3
CCCN(c1ccc(C(C)C)cc1)S(=O)(=O)c1c(C)noc1C	30	28*	0	-1	22*	-5
COc1ccc(C(C)NC(=O)c2ccc([N+](=O)[O-])cc2)cc1OC (centres undefined)	16	-1	31	-272	-2	1
CCOC(=O)Cc1csc(NC(=O)CSc2cc(Cl)ccc2Cl)n1	29*	3	-5	3	2	7
Cc1ccnc(NC(c2ccncc2)c2c(C)[nH]c3ccccc23)c1 (centres undefined)	8	3	-2	0	5	-6
CCN(CC)c1ccc(C(=O)NC(=S)Nc2cc(S(=O)(=O)N3CCOCC3)ccc2-n2cncn2)cc1	12	1	-7	-4	-4	4
CCn1c(-c2ccccc2)csc1=Nc1ccc(O)cc1	/	/	3	/	-4	9
Cc1ccc(-c2csc(NC(=O)CSc3nnc4c(n3)[nH]c3ccccc34)n2)cc1	4	6	-16	14	2	-7
COC(=O)CN1C(=S)N(c2ccc(F)cc2)C(=O)C1CC(=O)Nc1ccc(OC)cc1 (centres undefined)	/	/	17	5	/	8
CCNC(=O)OCc1cn(-c2ccccc2)nn1	/	/	1	-1	-1	2
Cc1cc(N2CCN(C/C=C/c3ccccc3)CC2)n2ncnc2n1	32*	4	2	3	-3	9
O=C(c1ccccc1Sc1c(Cl)cccc1[N+](=O)[O-])N1CCOCC1	7	0	-6	-13	8	6
CCOC(=O)CN1C(=O)C(Sc2n[nH]c(-c3ccccc3)n2)CCc2ccccc21 (centres undefined)	6	-1	-8	-1	-4	-3
CCOc1cc(-c2nc(C)c(C(C)=O)n2O)ccc1OCC(=O)Nc1cccc(C)c1	/	/	-14	10	-6	4
CCCCCn1c(SCC2CCCO2)nc2cc(C(=O)N3CCC(C(N)=O)CC3)ccc2c1=O (centres undefined)	55*	0	-31	0	0	-2
N=c1c2c(-c3ccccc3)c(-c3ccccc3)n(Cc3ccco3)c2ncn1CCN1CCOCC1	17	43*	-11	-1	42*	16
O=C(CSc1ncn(-c2ccccc2)n1)c1cccs1	12	2	-29	68*	4	-9
COc1ccc(-c2nnc3ccc(SCC(=O)Nc4nc5ccc(C)cc5s4)nn23)cc1OC	28*	0	-5	-9	8	-9
O=C(CCn1nc(-c2ccc(Cl)cc2)c2ccccc2c1=O)Nc1cccnc1	/	/	29	-1	-9	1
SMILES	Measles CPE	NPY-Y2 antag	NPY-Y1 PAM-ag	Rad51 HR inh	NPY-Y1 antag	NPY-Y2 PAM-ag
COc1ccc(C(=O)N2CCN(c3ccccn3)CC2)cc1	45*	5	2	0	3	-2
CCCCCCCOC(=O)C[N+](C)(C)CCOC1CC2CCC1(C)C2(C)C (centres undefined)	12	15	-51	7	13	0
CCC(=O)Nc1c2c(nn1-c1ccc(OC)cc1)CS(=O)C2 (centres undefined)	17	4	-22	1	-3	-5
CCOC(=O)C(NC(=O)CC)(Nc1ccccc1)C(F)(F)F (centres undefined)	24*	0	-13	/	0	-12
CS(=O)(=O)N(CCC#N)Cc1ccc(/C=C2\C(=O)Nc3ccccc32)o1	/	/	8	3	3	-13
CN(C)c1nc(NCc2ccccc2)nc(SCC(=O)Nc2ccccc2Cl)n1	5	43*	2	-20	26*	-3
CNC(=O)c1nnsc1S(=O)(=O)c1ccc(Cl)cc1	/	/	10	-3	7	-18
O=C(NC(=S)N1CCCc2ccccc21)c1ccccc1	26*	6	-6	-2	11	-11
COCCNC(=O)c1onc(CSc2cc(C)ccc2C)c1C(=O)O	9	10	-6	0	7	-23
O=C(CN(c1ccc2c(c1)OCCO2)S(=O)(=O)c1ccccc1)N1CCN(Cc2ccccc2)CC1	/	/	-3	/	-2	6
CC1CCCC(NC(=O)COC(=O)CCc2ccccc2)C1C (centres undefined)	/	/	-13	6	9	-7
O=C(Nc1cccnc1)/C(N=Nc1cccnc1)=C(\O)c1ccccc1	5	1	-4	-6	8	1
Cc1c(F)cccc1NS(=O)(=O)c1ccc2c(c1)c(=O)n(C)c(=O)n2C	/	/	2	/	5	-20
CSc1cccc(NC(=O)Cn2cccc2)c1	80*	1	11	-6	1	4
CC1(C)Cc2cccc(OCC(O)CNCc3ccccn3)c2O1 (centres undefined)	6	5	80*	2	-6	66*
COc1ccc(Cc2nc(C(=O)Nc3ccc(Cl)cc3)cs2)cc1	5	19*	-32	5	24*	-29
Fc1ccc(C2=Nn3c(nnc3-c3n[nH]c4c3CCC4)SC2)cc1	36*	2	-5	7	5	-11
COc1cc(NC(=O)CSc2nnnn2-c2ccccc2)cc(OC)c1OC	104*	4	-16	0	4	-9
NC(=O)Nc1ccc(F)cc1	70*	1	-9	5	4	14
O=c1cc(-c2ccccc2Cl)oc2c(NS(=O)(=O)c3cc(Cl)cc(Cl)c3O)ccc(O)c12	9	2	56*	12	-5	41*
CC(C)NC(=O)C(=O)c1cn(C)c2ccccc12	/	/	14	-1	-5	9
CC1CCN(c2nc(-c3cccnc3)nc3scc(-c4ccccc4)c23)CC1	23	0	10	/	1	11
O=C(c1ccc(F)cc1)N1CCCC(C(=O)N2CCc3ccccc3C2)C1 (centres undefined)	/	/	-13	/	/	-16
Cc1ccn(-c2cc(O)c(-n3ccc(C)n3)cc2O)n1	/	/	9	/	-4	-7
CCCNC(=O)Cn1cnc2sc(C(=O)NCCN(CC)CC)c(C)c2c1=O	37*	0	7	4	-3	2
CCc1ccc(NC2=NC(C(=O)NC3CCCCC3)CC(=O)N2)cc1 (centres undefined)	56*	4	0	-6	2	-17

Bioassay records from PubChem BioAssay.
